Data reported in ChEMBL document CHEMBL5113504, “Discovery of potent benzoxaborole inhibitors against SARS-CoV-2 main and dengue virus proteases” (Eur J Med Chem, 2022).
The source made the active and inactive calls. The rule behind the calls is not given here.

How the values were obtained:
HeLa [1] = test: Cytotoxicity against human HeLa cells expressing renilla luciferase reporter construct assessed as reduction in cell viability at 12.5 uM by luciferase based analysis; assay type: toxicity
HeLa [2] = test: Cytotoxicity against human HeLa cells expressing luciferase-based DENV-2 protease reporter system assessed as reduction in cell viability by celltiter-blue assay; assay type: toxicity
Outline: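 CellTiter-Blue viability in HeLa reporter cells or Huh-7 cells, on plates run in parallel with the reporter or titer-reduction assay under the same treatment; each concentration in triplicate.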

[3] = molecular target: Genome polyprotein (dengue virus type 2) (UniProt P29990); test: Inhibition of full length DENV2 NS2B-NS3 protease in human HeLa cells expressing luciferase reporter gene at 12.5 uM incubated for 24 hrs by luminescence analysis relative to control; assay type: cell-based
Outline: (§1)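 Stable DENV2pro reporter HeLa cells seeded at 2×10^4 per well and dosed immediately; 24 h at 37 °C, lysed 15 min, coelenterazine (2.75 μM in PBS) injected, luminescence read 5 s. Triplicates; % inhibition vs untreated cells; EC50 by 4-parameter fit with cell-free background subtraction.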

[4] = molecular target: Replicase polyprotein 1ab (Severe acute respiratory syndrome coronavirus 2) (UniProt P0DTD1); test: Inhibition of C-terminal His tagged SARS CoV-2 main protease transfected in Escherichia coli BL21 (DE3) using 2-Abz-Ser-AlaVal-Leu-Gln-Ser-Gly-Tyr(3-NO2)-Arg-OH as substrate at 50 uM preincubated for 15 mins followed by substrate addition and measured after 15 mins by FRET assay relative to control; conditions: time 30.0 min
Genome polyprotein [5] = molecular target: T1, Genome polyprotein (dengue virus type 2, UniProt P29990); test: Inhibition of full length DENV2 NS2B-NS3 protease in human HeLa cells expressing luciferase reporter gene incubated for 24 hrs by luminescence analysis; assay type: cell-based; outline: as §1
[6] = molecular target: T2, Replicase polyprotein 1ab (Severe acute respiratory syndrome coronavirus 2, UniProt P0DTD1); test: Inhibition of C-terminal His tagged SARS CoV-2 main protease transfected in Escherichia coli BL21 (DE3) using 2-Abz-Ser-AlaVal-Leu-Gln-Ser-Gly-Tyr(3-NO2)-Arg-OH as substrate preincubated for 15 mins followed by substrate addition and measured after 15 mins by FRET assay
[7] = Permeability of compound in PBS at pH 7.4 measured after 5 hrs by HPLC-UV based PAMPA assay; assay type: ADME; conditions: pH 7.4, 5 h
[8] = Selectivity index, ratio of EC50 for inhibition of full length DENV2 NS2B-NS3 protease in human HeLa cells expressing luciferase reporter gene to IC50 for inhibition of C-terminal His tagged SARS CoV-2 main protease transfected in Escherichia coli BL21 (DE3); assay type: cell-based
Genome polyprotein [9] = molecular target: T1, Genome polyprotein; test: Chemical stability of the compound in DENV2 NS2B-NS3 protease assay buffer assessed as DENV2 NS2B-NS3 protease-mediated amide bond cleavage by measuring reduction in AUC at 100 uM measured after 8 hrs by HPLC analysis; assay type: ADME; conditions: dengue virus type 2, buffer
Outline: (§2)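 Compound incubated with isolated protease (SARS-CoV-2 Mpro or DENV-2 protease) in that enzyme's assay buffer for 8 h; remaining compound quantified by HPLC with UV/Vis detection (peak AUC).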

[10] = molecular target: Replicase polyprotein 1ab (Severe acute respiratory syndrome coronavirus 2) (UniProt P0DTD1); test: Inhibition of C-terminal His tagged SARS CoV-2 main protease transfected in Escherichia coli BL21 (DE3) at 50 uM incubated in presence of DTT
Outline: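 Mpro fluorogenic inhibition assay repeated with 1 mM DTT added to the assay buffer.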

[11] = molecular target: T2, Replicase polyprotein 1ab; test: Chemical stability of the compound in SARS-CoV-2 main protease assay buffer assessed as SARS-CoV-2 main protease-mediated amide bond cleavage at 100 uM measured after 8 hrs by HPLC based UV-Vis analysis; assay type: ADME; conditions: severe acute respiratory syndrome coronavirus 2, buffer; outline: as §2

SMILES | Activity (HeLa [1]) | CC50 (HeLa [2]) | inhibition [3] | inhibition [4] | EC50 (Genome polyprotein [5]) | IC50 [6] | permeability [7] | Ratio [8] | Stability (Genome polyprotein [9]) | inhibition [10] | Stability [11]
OB1OCc2ccccc21 [BENZOXABOROLE] | Non-Toxic | > 100 µM | < 10% | < 10% |  |  |  |  |  |  | 
CN(c1ccc2c(c1)B(O)OC2)S(=O)(=O)c1ccc(Cl)cc1 | Non-Toxic | > 50 µM | 24.2% | < 10% | > 50 µM |  |  |  |  |  | 
OB1OCc2cc(F)ccc21 [TAVABOROLE] |  | > 50 µM | 15.3% | < 10% |  |  |  |  |  |  | 
O=C(Nc1ccc2c(c1)B(O)OC2)c1cccc(OCC2CCCCC2)c1 |  | 123 µM | 79.1% | 29.3% |  |  |  |  |  |  | 
O=C(Oc1cncc(Cl)c1)c1cccs1 |  |  |  | 95% |  | 1.7 µM |  |  |  |  | 
O=[N+]([O-])c1ccc2c(c1)B(O)OC2 |  | > 100 µM | 14.5% | < 10% |  |  |  |  |  |  | 
O=C(Nc1ccc2c(c1)B(O)OC2)OCc1ccccc1 |  | > 50 µM | 67.5% | < 10% | 4 µM |  |  |  |  |  | 
O=S(=O)(Nc1ccc2c(c1)B(O)OC2)c1ccc(Cl)cc1 |  | > 50 µM | 51.6% | < 10% | 9.2 µM |  | Permeable |  |  |  | 
O=C(Nc1cccc(B(O)O)c1)c1cccc(OCc2ccccc2)c1 | Non-Toxic | > 50 µM | 65.1% | < 10% | 12.5 µM |  | Permeable | 5 |  |  | 
Nc1ccc2c(c1)B(O)OC2 | Non-Toxic | > 100 µM | < 10% | 17.5% |  |  |  |  |  |  | 
Nc1ccc(C(=O)Nc2ccc3c(c2)B(O)OC3)cc1 |  | > 200 µM | 14.3% | 39.7% |  |  |  |  |  |  | 
O=C(Nc1ccc2c(c1)B(O)OC2)c1ccc(OCc2ccc(Cl)cc2)cc1 |  | > 50 µM | 31.3% | 20.4% | 14.5 µM |  | Permeable |  | Stable |  | 
COc1cccc(C(=O)Nc2ccc3c(c2)B(O)OC3)c1 |  | > 100 µM | 60.1% | 24.3% | 6.4 µM |  |  |  |  |  | 
N#Cc1ccc(COc2cccc(C(=O)Nc3ccc4c(c3)B(O)OC4)c2)cc1 |  | > 200 µM |  | 43.4% |  |  | Permeable |  |  |  | 
O=C(Nc1ccc2c(c1)B(O)OC2)c1cccc(NCc2ccccc2)c1 |  | 144 µM | 73.6% | 46.9% | 5.2 µM | 56.9 µM |  |  |  |  | 
O=C(Nc1ccc2c(c1)B(O)OC2)c1cccc(Oc2ccccc2)c1 |  | > 50 µM | 77.4% | 34.6% | 6.4 µM |  |  |  |  |  | 

SMILES | Activity (HeLa [1]) | CC50 (HeLa [2]) | inhibition [3] | inhibition [4] | EC50 (Genome polyprotein [5]) | IC50 [6] | permeability [7] | Ratio [8] | Stability (Genome polyprotein [9]) | inhibition [10] | Stability [11]
O=C(Nc1ccc2c(c1)B(O)OC2)c1ccc(OCc2ccccc2)cc1 |  | > 50 µM | 54.4% | 39.6% | 8.8 µM |  |  |  |  |  | 
COc1cccc(COc2cccc(C(=O)Nc3ccc4c(c3)B(O)OC4)c2)c1 |  | > 200 µM | 90% | 45.7% |  |  |  |  |  |  | 
O=C(Nc1ccc2c(c1)B(O)OC2)c1cccc(OCc2ccc(Cl)cc2)c1 |  | 75.3 µM |  | 43.5% |  |  |  |  | Stable |  | 
O=C(Nc1ccc2c(c1)B(O)OC2)c1ccc(Oc2ccccc2)cc1 |  | > 50 µM | 79.7% | 19.5% | 3.5 µM |  | Permeable |  | Stable |  | 
N=C(N)Nc1ccc2c(c1)B(O)OC2 | Non-Toxic | > 100 µM | < 10% | 88% |  | 10 µM | Impermeable |  |  | Active | 
N#Cc1ccc(CNc2ccc3c(c2)B(O)OC3)cc1 |  | > 100 µM | 41.8% | < 10% |  |  |  |  |  |  | 
CC(C(=O)Nc1ccc2c(c1)B(O)OC2)c1cccc(Oc2ccccc2)c1 (stereo unspecified) |  | > 50 µM | 76.7% | 19% | 3.1 µM |  |  |  |  |  | 
O=C(Nc1ccc2c(c1)B(O)OC2)c1cccc(OCc2ccccc2)n1 |  | 124 µM |  | 99.6% |  | 38.5 µM |  |  |  |  | 
O=C(Nc1ccccc1)Nc1ccc2c(c1)B(O)OC2 |  | > 200 µM | 31% | 15.9% | 22.5 µM |  |  |  |  |  | 
O=C(NCc1ccc(B(O)O)cc1)c1cccc(OCc2ccccc2)c1 |  | > 50 µM | 29.3% | 18.5% | 14 µM |  |  | 5 |  |  | 
O=C(Nc1cccc(C(=O)Nc2ccc3c(c2)B(O)OC3)c1)c1ccccc1 |  | > 200 µM | 51.5% | 45.6% | 13.1 µM | 52.3 µM |  |  |  |  | Stable
O=C(Nc1ccc2c(c1)B(O)OC2)c1ccc(N2CCOCC2)cc1 | Non-Toxic | > 50 µM | 41.1% | 12.7% | 17.1 µM |  |  |  |  |  | 
Cc1onc(-c2ccc(F)cc2)c1C(=O)Nc1ccc2c(c1)B(O)OC2 | Non-Toxic | > 100 µM | 32.6% | < 10% | 21.6 µM |  |  |  |  |  | 
O=C(Nc1ccc2c(c1)B(O)OC2)c1ccccc1OCc1ccccc1 |  | > 50 µM | 66.7% | 40.6% | 6.1 µM |  | Permeable |  |  |  | 
O=C(Nc1ccc2c(c1)B(O)OC2)c1ccc(C(F)(F)F)cc1 | Non-Toxic | > 50 µM | < 10% | 21% |  |  |  |  |  |  | 
CCCCCC(=O)Nc1ccc2c(c1)B(O)OC2 |  | > 200 µM | 37.2% | < 10% | 19.2 µM |  |  |  |  |  | 
